Assay results from ChEMBL document CHEMBL4732058, “Development of pyrene-based fluorescent ether lipid as inhibitor of SK3 ion channels” (Eur J Med Chem, 2021).
Activity calls are given as the source filed them. No cut-off for these calls is given here.

Assays:
MDA-MB-435 [1] = experiment: Inhibition of cell migration in human MDA-MB-435 cells expressing SK3 channel at 0.3 uM measured after 24 hrs; format: functional
Procedure, shortened: (§1)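 Transwell migration through […] pore inserts in 24-well plates, using MDA-MB-435s expressing endogenous SK3 (SK3+) or not (SK3-); DMSO stock 10 mM. Results relative to control, mean ± S.E.M.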

[2] = molecular target: Small conductance calcium-activated potassium channel protein 3 (Rattus norvegicus) (UniProt P70605); experiment: Inhibition of recombinant rat SK3 expressed in HEK293 cells assessed as reduction in channel current at 10 uM and holding potential at 0 mV by whole cell patch clamp method relative to control; format: cell-based
Chain of Small conductance calcium-activated potassium channel protein 3 (Rattus norvegicus) (P70605 whole entry): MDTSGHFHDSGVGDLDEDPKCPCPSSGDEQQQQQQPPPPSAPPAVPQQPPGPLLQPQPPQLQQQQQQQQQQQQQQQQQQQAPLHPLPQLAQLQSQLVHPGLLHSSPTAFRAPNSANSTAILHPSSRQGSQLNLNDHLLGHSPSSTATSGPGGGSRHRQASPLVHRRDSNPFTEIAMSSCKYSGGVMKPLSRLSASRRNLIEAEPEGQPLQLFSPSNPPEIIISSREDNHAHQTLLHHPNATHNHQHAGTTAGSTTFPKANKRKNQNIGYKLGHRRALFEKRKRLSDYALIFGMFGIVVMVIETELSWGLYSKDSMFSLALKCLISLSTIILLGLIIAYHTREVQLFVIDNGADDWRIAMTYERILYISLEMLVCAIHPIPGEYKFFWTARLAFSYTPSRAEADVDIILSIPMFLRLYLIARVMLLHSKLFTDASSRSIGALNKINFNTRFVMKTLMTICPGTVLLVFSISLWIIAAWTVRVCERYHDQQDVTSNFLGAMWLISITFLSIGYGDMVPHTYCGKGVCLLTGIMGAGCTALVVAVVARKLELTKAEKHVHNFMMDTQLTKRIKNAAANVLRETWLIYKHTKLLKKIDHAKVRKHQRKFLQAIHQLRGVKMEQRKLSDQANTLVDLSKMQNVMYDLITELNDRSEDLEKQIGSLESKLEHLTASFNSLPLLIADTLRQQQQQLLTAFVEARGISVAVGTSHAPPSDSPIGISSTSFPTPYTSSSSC

[3] = molecular target: Small conductance calcium-activated potassium channel protein 3 (Homo sapiens) (UniProt Q9UGI6); experiment: Inhibition of SK3 (unknown origin) assessed as reduction in SK3 expression in presence of proteinase K
Chain of Small conductance calcium-activated potassium channel protein 3 (Homo sapiens) (Q9UGI6 whole entry): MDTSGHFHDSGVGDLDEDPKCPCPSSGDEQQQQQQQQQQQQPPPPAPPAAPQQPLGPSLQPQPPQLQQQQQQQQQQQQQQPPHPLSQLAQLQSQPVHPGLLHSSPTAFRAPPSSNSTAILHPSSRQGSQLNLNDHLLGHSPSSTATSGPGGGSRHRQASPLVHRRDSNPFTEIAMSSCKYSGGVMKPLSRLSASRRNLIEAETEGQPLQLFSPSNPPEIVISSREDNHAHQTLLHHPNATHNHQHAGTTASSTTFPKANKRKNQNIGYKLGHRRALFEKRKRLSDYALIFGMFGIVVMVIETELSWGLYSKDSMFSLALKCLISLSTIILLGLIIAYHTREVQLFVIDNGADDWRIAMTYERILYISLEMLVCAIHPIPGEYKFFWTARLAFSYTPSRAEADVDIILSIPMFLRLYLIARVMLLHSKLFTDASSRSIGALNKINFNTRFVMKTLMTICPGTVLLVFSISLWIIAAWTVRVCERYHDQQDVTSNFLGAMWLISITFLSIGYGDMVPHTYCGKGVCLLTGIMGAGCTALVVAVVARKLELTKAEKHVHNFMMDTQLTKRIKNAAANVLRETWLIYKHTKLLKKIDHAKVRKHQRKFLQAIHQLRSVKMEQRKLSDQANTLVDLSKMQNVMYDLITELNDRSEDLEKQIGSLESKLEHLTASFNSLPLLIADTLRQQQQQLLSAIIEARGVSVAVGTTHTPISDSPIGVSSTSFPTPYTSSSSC
Procedure, shortened: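 Cell-surface expression by proteinase K cleavage: cells incubated with or without […] proteinase K at 37 °C for 30 min, quenched with ice-cold PBS with 6 mM PMSF and 25 mM EDTA; western blot, full-length SK3 75 kDa, surface-cleaved band 55 kDa.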

MDA-MB-435 [4] = experiment: Cytotoxicity against human MDA-MB-435 cells at 1 uM incubated for 48 hrs by MTT assay; format: cell-based; conditions: mda-mb-435, 48 h
[5] = Drug uptake in human MDA-MB-231 cells at 1 uM after 2 hrs by fluorescence imaging analysis; format: ADME, cell-based; conditions: mda-mb-231, 2 h
Procedure, shortened: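 Breast cancer cells seeded at 100.000 per 35 mm dish in serum-supplemented DMEM, treated 24 h after seeding; medium swapped to serum-free DMEM before adding compound. Wide-field microscope, 20× oil objective, excitation 340 nm, excimer emission imaged 468–552 nm; same field imaged every 15 min from 60 to 165 min after addition.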

MDA-MB-435 [6] = experiment: Inhibition of cell migration in human MDA-MB-435 cells at 1 uM measured after 24 hrs; format: functional, cell-based; procedure, shortened: as §1
[7] = Fluorescence property of compound in preformed egg-PC based liposomes assessed as liposomal integration at 0.2 uM by fluorescence spectra analysis; format: physicochemical; conditions: artificial membrane
Procedure, shortened: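 Post-insertion: compound from methanol stock (50 mM) added to preformed, sonicated egg-PC liposomes; final compound 0.2 at lipid 8 or 40 (lipid/compound ratios 40 or 200).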

MDA-MB-435 [8] = experiment: Inhibition of cell migration in human MDA-MB-435 cells expressing SK3 channel at 1 uM measured after 24 hrs; format: functional; procedure, shortened: as §1
[9] = Fluorescence property of compound in egg-PC based liposomes assessed as liposomal integration at 0.2 uM added before liposome formation by fluorescence spectra analysis; format: physicochemical; conditions: artificial membrane
Procedure, shortened: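 Pre-insertion: methanol stock (50 mM) added to egg-PC lipids before solvent evaporation, then liposomes formed; final compound 0.2 at lipid 8 or 40 (lipid/compound ratios 40 or 200).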

[10] = Drug uptake in plasma membrane of human MDA-MB-231 cells at 1 uM measured after 45 mins by fluorescence imaging analysis; format: ADME, cell membranes, Cell membrane; conditions: mda-mb-231, 0.75 h
[11] = molecular target: Small conductance calcium-activated potassium channel protein 3 (Rattus norvegicus) (UniProt P70605); experiment: Inhibition of recombinant rat SK3 expressed in HEK293T cells assessed as reduction in channel current at 10 uM and holding potential at 0 mV by whole cell patch clamp method relative to control; format: cell-based

inhibition [2]	inhibition [3]	Drug uptake [5]	Activity [7]	Activity [9]	Drug uptake [10]	inhibition [11]	Structure (SMILES)	inhibition at 0.3 µM (MDA-MB-435 [1])	inhibition (MDA-MB-435 [1])	Activity (MDA-MB-435 [4])	inhibition (MDA-MB-435 [6])	inhibition at 1 µM (MDA-MB-435 [8])
73%	inactive						CCCCCCCCCCCCCCCCOCC(CO[C@@H]1O[C@H](CO)[C@@H](O[C@@H]2O[C@H](CO)[C@H](O)[C@H](O)[C@H]2O)[C@H](O)[C@H]1O)OC (stereo not given in full)	50%				
	inactive	Active	Active	Active	Active		COC(COCCCCCCCCCCCc1ccc2ccc3cccc4ccc1c2c34)CO[C@@H]1O[C@H](CO)[C@@H](O[C@@H]2O[C@H](CO)[C@H](O)[C@H](O)[C@H]2O)[C@H](O)[C@H]1O (mixture of isomers)		inactive	Non-Toxic	inactive	-32.5%
			Not Active	Not Active		inactive	COC(COCCCCc1ccc2ccc3cccc4ccc1c2c34)CO[C@@H]1O[C@H](CO)[C@@H](O[C@@H]2O[C@H](CO)[C@H](O)[C@H](O)[C@H]2O)[C@H](O)[C@H]1O (mixture of isomers)			Non-Toxic		
			Active	Active		inactive	COC(COCCCCCCCCCCCCCCCCc1ccc2ccc3cccc4ccc1c2c34)CO[C@@H]1O[C@H](CO)[C@@H](O[C@@H]2O[C@H](CO)[C@H](O)[C@H](O)[C@H]2O)[C@H](O)[C@H]1O (mixture of isomers)			Non-Toxic		
